In ChEMBL document CHEMBL3351823, “Synthesis and biological evaluations of new analogs of 2-methoxyestradiol: inhibitors of tubulin and angiogenesis” (Eur J Med Chem, 2014) one finds IC50 and Activity data, which are given here for 16 molecules.

As a reminder, the IC50 is the concentration that inhibits the measured activity by half.

For assay [1], the system named is K562. As to the kind of experiment: Anticancer activity against human K562 cells assessed as cell growth inhibition after 5 days by MTT assay. The settings on record: K562, 120 h. The assay is classed as functional, cell-based. The procedure, abridged: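 Compounds dissolved in DMSO and serially diluted in medium. Equal volume added to cells at about 40,000 cells/ml, set by doubling time. K562 grown in RPMI with 2-mercaptoethanol, L-glutamine and 10% FCS, no antibiotics. Drug-free wells served as control. Growth read on a plate reader; IC50 taken graphically as % of control growth. Three experiments run in duplicate.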
A general note: Formazan colour is commonly taken as a measure of viable cells.

A short description of assay [2]: Anticancer activity against human OVCAR3 cells assessed as cell growth inhibition after 5 days by MTT assay. The class given is functional, cell-based. As to conditions: OVCAR-3, 120 h.
Assay [3] can be described thus: Anticancer activity against human WM35 cells assessed as cell growth inhibition after 5 days by MTT assay. The class given is functional, cell-based. The settings on record: WM35, 120 h.
Assay [4] in a line: Antiangiogenic activity in BAECs after 18 hrs by extracellular matrix assay. The assay is classed as functional, Bos taurus. The settings on record: baec. The procedure, abridged:
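Extracellular matrix thawed at 4 °C, 50 µl per well, set 10 min at 37 °C. Solid wells incubated 30 min with BAECs (30,000 cells/well), then given analogs at the same concentration. IC50 from three experiments run in duplicate.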

Assay [5] addresses T1, Estrogen receptor (Homo sapiens) (UniProt P03372).
T1 sequence (whole entry): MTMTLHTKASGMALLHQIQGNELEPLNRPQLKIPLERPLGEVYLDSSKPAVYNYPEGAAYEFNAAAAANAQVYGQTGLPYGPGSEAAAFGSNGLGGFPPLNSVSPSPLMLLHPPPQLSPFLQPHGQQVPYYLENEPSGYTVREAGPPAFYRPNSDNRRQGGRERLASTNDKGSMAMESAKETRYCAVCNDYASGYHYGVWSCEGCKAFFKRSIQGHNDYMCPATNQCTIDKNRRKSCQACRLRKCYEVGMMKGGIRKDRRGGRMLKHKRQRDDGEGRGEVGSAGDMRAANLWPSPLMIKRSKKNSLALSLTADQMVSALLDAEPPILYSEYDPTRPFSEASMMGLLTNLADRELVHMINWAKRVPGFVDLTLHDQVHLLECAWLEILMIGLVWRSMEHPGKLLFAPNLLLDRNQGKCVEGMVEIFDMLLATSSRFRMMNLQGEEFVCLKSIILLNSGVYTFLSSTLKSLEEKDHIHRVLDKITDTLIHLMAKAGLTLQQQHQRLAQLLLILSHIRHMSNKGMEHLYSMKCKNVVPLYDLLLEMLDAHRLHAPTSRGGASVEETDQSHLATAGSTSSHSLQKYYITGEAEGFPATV
As to the kind of experiment: Agonist activity at estrogen receptor (unknown origin) expressed in rat PC12 cells coexpressing ER-luc at 10 uM after 24 hrs. The class given is cell-based. The settings on record: PC-12. In a few lines:
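PC-12 cells plated at 7 × 10⁴ cells/ml, 37 °C, 5% CO₂; co-transfected with ERE-luc and ER one day after plating (liposome complexes in serum-free DMEM, serum medium restored after 3 h). Treated next day for 24 h; 0.1% DMSO solvent control, 17-β-estradiol positive control. Luciferase read with 1 mM luciferin, normalised to Renilla; 2 independent experiments, n = 3–5.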

Assay [6] has as its target Tubulin (Sus scrofa, UniProt P02554+P02550). As to the kind of experiment: Inhibition of porcine brain tubulin polymerization after 60 mins. In a few lines: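 Wells pre-chilled at 4 °C for 30 min. Mixture of Mes buffer pH 6.6 with MgCl2, GTP, tubulin (50 µl of 11 mg/ml in Mes buffer) and test compound in DMSO. Absorbance recorded at 25 °C over 60 min. Change in optical density compared with untreated controls.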

Activity calls are given as the source filed them. No cut-off for these calls is given here. Some results are limits rather than exact numbers.

As to `COc1cc2c(cc1O)CC[C@@H]1[C@@H]2CC[C@]2(C)C(c3cccnc3)=CC[C@@H]12`, the IC50 in assay [1], in assay [2], in assay [3] and in assay [4] was more than 10000 nM each time. The result in assay [5] was inactive.

Take `COc1cc2c(cc1O)CC[C@@H]1[C@@H]2CC[C@]2(C)[C@@H](c3cccc4cnccc34)CC[C@@H]12`: the half-maximal inhibitory concentration (IC50) in assay [1] came to 2100 nM; in assay [2] it was 3000 nM; in assay [3], 4100 nM; in assay [6], 8100 nM; in assay [4], 1300 nM.

For the molecule `COc1cc2c(cc1O)CC[C@@H]1[C@@H]2CC[C@]2(C)[C@@H](c3ccncc3)CC[C@@H]12`, the IC50 in assay [1] was found to be 1400 nM; in assay [2], 1000 nM; in assay [3] it was 1600 nM; in assay [6] it was 5800 nM; in assay [4], 4200 nM.

With `COc1cc2c(cc1O)CC[C@@H]1[C@@H]2CC[C@]2(C)C(c3cncc4ccccc34)=CC[C@@H]12`, the IC50 in assay [1] was determined as 500 nM; in assay [2], 400 nM; in assay [3], 700 nM; in assay [6], 4800 nM; in assay [4], 800 nM. For the same molecule, the result in assay [5] was inactive.

On to `COc1cc2c(cc1O)CC[C@@H]1[C@@H]2CC[C@]2(C)[C@@H](c3ccc4ccncc4c3)CC[C@@H]12`, for which the 50% inhibitory concentration (IC50) in assay [1] is more than 10000 nM; in assay [2], more than 10000 nM; in assay [3], more than 10000 nM; in assay [6], more than 10000 nM; in assay [4], 3300 nM.

With `COc1cc2c(cc1O)CC[C@@H]1[C@@H]2CC[C@]2(C)[C@@H](O)CC[C@@H]12` [2-METHOXYESTRADIOL], the half-maximal inhibitory concentration (IC50) is 800 nM in assay [1]; 1200 nM in assay [2]; 2100 nM in assay [3]; 2200 nM in assay [6]; 3200 nM in assay [4].

With `COc1cc2c(cc1O)CC[C@@H]1[C@@H]2CC[C@]2(C)[C@@H](c3cncc4c3CCCC4)CC[C@@H]12`, the IC50 in assay [1] was determined as 500 nM; in assay [2], 400 nM; in assay [3] it was 900 nM; in assay [6] it was 2500 nM; in assay [4], 1100 nM. Also, the result in assay [5] was inactive.

Regarding `COc1cc2c(cc1O)CC[C@@H]1[C@@H]2CC[C@]2(C)C(c3ccc4ccncc4c3)=CC[C@@H]12`, the half-inhibitory concentration (IC50) in assay [1], in assay [2], in assay [3] and in assay [4] was more than 10000 nM in each case.

As to `COc1cc2c(cc1O)CC[C@@H]1[C@@H]2CC[C@]2(C)C(c3ccncc3)=CC[C@@H]12`, the IC50 in assay [1] was 900 nM; in assay [2] it was 1200 nM; in assay [3], 1000 nM; in assay [6], 4100 nM; in assay [4], 600 nM.

`COc1cc2c(cc1O)CC[C@@H]1[C@@H]2CC[C@]2(C)C(c3ccccc3)=CC[C@@H]12`: the 50% inhibitory concentration (IC50) in assay [1], in assay [2], in assay [3] and in assay [4] was more than 10000 nM in each case.

Turning to `COc1cc2c(cc1O)CC[C@@H]1[C@@H]2CC[C@]2(C)[C@@H](c3cccc4c3CCCN4)CC[C@@H]12`, the 50% inhibitory concentration (IC50) worked out at 1300 nM in assay [1]; 1500 nM in assay [2]; 1900 nM in assay [3]; 3700 nM in assay [6]; 3300 nM in assay [4]. For the same molecule, the result in assay [5] was inactive.

As to `COc1cc2c(cc1O)CC[C@@H]1[C@@H]2CC[C@]2(C)C(c3cccc4ncccc34)=CC[C@@H]12`, the half-maximal inhibitory concentration (IC50) in assay [1] came to 1100 nM; in assay [2] it was 1200 nM; in assay [3], 2900 nM; in assay [6], 3100 nM; in assay [4], 2000 nM.

Turning to `COc1cc2c(cc1O)CC[C@@H]1[C@@H]2CC[C@]2(C)C(c3ccc4cnccc4c3)=CC[C@@H]12`, the concentration for half-maximal inhibition (IC50) in assay [1] was determined as 400 nM; in assay [2] it was 200 nM; in assay [3], 1000 nM; in assay [6] it was 2200 nM; in assay [4] it was 700 nM.

With `COc1cc2c(cc1O)CC[C@@H]1[C@@H]2CC[C@]2(C)[C@@H](c3ccc4cnccc4c3)CC[C@@H]12`, the half-maximal inhibitory concentration (IC50) in assay [1] came to 700 nM; in assay [2], 500 nM; in assay [3], 900 nM; in assay [6], 2100 nM; in assay [4] it was 600 nM.

On to `COc1cc2c(cc1O)CC[C@@H]1[C@@H]2CC[C@]2(C)C(c3cccc4cnccc34)=CC[C@@H]12`, for which the IC50 in assay [1] was found to be 3100 nM; in assay [2], 3900 nM; in assay [3], 5100 nM; in assay [6] it was 7200 nM; in assay [4], 2400 nM.

For the molecule `COc1cc2c(cc1O)CC[C@@H]1[C@@H]2CC[C@]2(C)[C@@H](c3cccnc3)CC[C@@H]12`, the IC50 in assay [1] amounted to 1100 nM; in assay [2] it was 800 nM; in assay [3] it was 1900 nM; in assay [6] it was 5100 nM; in assay [4] it was 5200 nM. Also, the result in assay [5] was inactive.
